Calls of active or inactive are those of the source.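 How the source made its calls, unless noted: active means viability at or below 10% of carrier control in both of two separate runs; inconclusive means viability at or below 10% in only one of the two runs; inactive means the rest.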
Legend:
[1] = reduced viability of SK-BR-3 breast cancer cells – cell-based, 24 h, human, pilot screen (AID 572); settings: SK-BR-3 viability, CellTiter-Glo luminescence, at 10 µM, stronger effect = lower value;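 further: compound exposure lasted between 18 and 24 h rather than exactly 24 h; 100% = carrier-treated control wells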
[2] = HUVEC growth inhibition – cell-based, human, primary screen (AID 575;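 active means viability at or below 30% in both replicate assays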;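 further: 100% = median of untreated cell wells with 0.1% DMSO on each plate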); settings: HUVEC proliferation, CellTiter-Glo luminescence, 72 h; at 10 µM; stronger effect = lower value
Outline: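 Test system: primary human umbilical vein endothelial cells. Quantity: 1250 cells/well. Compound: single 10 µM dose, 0.1% DMSO, from 5x medium stock. Timing: 72 h treatment at 37 °C. Detection: ATP-based CellTiter-Glo luminescent read. Benchmarks: vehicle and MePR control wells. Format: 384-well plates coated with collagen.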

[3] = H69AR cell proliferation blockers – human, duplicate replicates, primary screen (AID 580;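 active means viability at or under a set limit in both replicates, limit being median viability minus 3 SD, cut at about 48% in these data, passing the limit was not always enough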;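 further: 100% = mean luminescence of untreated wells and 0% = no signal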); settings: H69AR lung tumor cells viability, ATP luminescence, 72 h; at 10 µM; stronger effect = lower value
[4] = MRP1 drug-resistance reversers in H69AR cells – cell-based, doxorubicin co-treatment, pilot screen (AID 601;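 active means viability loss from added drug above about 55%, and viability with drug at most 40%, in both replicates, limit read from the data, passing the limit was not always enough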); settings: CellTiter-Glo, 72 h, at 10 µM; for differential viability (reversal): stronger effect = higher value
[5] = yeast transport mutant growth inhibition pilot in 384-well plates, post-Golgi transport modulator project (AID 636; in the data active means inhibition above about 31%); settings: absorbance 615 nm, about 18 h, stronger effect = higher value
[6] = growth suppression of yeast trafficking mutant, preliminary HTS, modulators of trafficking downstream of Golgi apparatus project, 1536-format plate, OD 615 nm (AID 637; in the data active means inhibition above about 30%); settings: yeast transport mutant growth, absorbance 615 nm, 18 h; stronger effect = higher value
[7] = H69AR cells + 2 uM doxorubicin, measured here: viability with 2 uM doxorubicin, stronger effect = lower value
[8] = H69AR cells, compound alone cytotoxicity

With `COc1ccc(CCNc2oc(COc3ccc(F)cc3)nc2C#N)cc1` the viability [1] was 164% (inactive), the viability [2] was 76.2% (inactive) and the viability [3] was 93.7% (inactive). For the same molecule, the differential viability (reversal) ([4]; H69AR cells + 2 uM doxorubicin) was 2.54% (inactive), the viability [4, 7] was 91.1% and the viability [4, 8] was 93.7%. For the same molecule, the inhibition [5] was -4.73% (inactive) and the inhibition [6] was 1.27% (inactive).

With `C=CCn1c(SCC(=O)c2ccccc2)nnc1-c1ccc2c(c1)OCO2` the viability [1] was 97% (inactive), the viability [2] was 107% (inactive) and the viability [3] was 100% (inactive). The differential viability (reversal) ([4]; H69AR cells + 2 uM doxorubicin) was -2.68% (inactive), the viability [4, 7] was 103% and the viability [4, 8] was 100%. The inhibition [5] was -1.78% (inactive) and the inhibition [6] was -3.06% (inactive).

For `CCN(CCCNC(=O)COc1cc(=O)n(CC)c2ccccc12)c1ccccc1`, the viability [1] was 86% (inactive), the viability [2] was 56.9% (inactive) and the viability [3] was 74.7% (inactive). For the same molecule, the differential viability (reversal) ([4]; H69AR cells + 2 uM doxorubicin) was 5.79% (inactive), the viability [4, 7] was 68.9% and the viability [4, 8] was 74.7%. The inhibition [5] was -5.32% (inactive) and the inhibition [6] was -4.75% (inactive).

In the case of `COCCCN(Cc1ccccn1)S(=O)(=O)Cc1ccccc1`, the viability [1] is reported as 130% (inactive), the viability [2] is reported as 83.5% (inactive) and the viability [3] is reported as 105% (inactive). For the same molecule, the differential viability (reversal) ([4]; H69AR cells + 2 uM doxorubicin) was 17.9% (inactive), the viability [4, 7] was 86.7% and the viability [4, 8] was 105%. For the same molecule, the inhibition [5] was -4.11% (inactive) and the inhibition [6] was -9.68% (inactive).

For `COc1cccc(N2CCN(Cc3nc(N)nc(Nc4ccccc4)n3)CC2)c1`, the viability [1] was 119% (inactive), the viability [2] was 89.1% (inactive) and the viability [3] was 75.5% (inactive). For the same molecule, the differential viability (reversal) ([4]; H69AR cells + 2 uM doxorubicin) was -14.5% (inactive), the viability [4, 7] was 90% and the viability [4, 8] was 75.5%. The inhibition [5] was -3.77% (inactive) and the inhibition [6] was 0.16% (inactive).

With `CCOC(=O)c1c(-c2ccc(C)o2)csc1NC(=O)CN1CCN(CC)CC1` the viability [1] was 87% (inactive), the viability [2] was 88.6% (inactive) and the viability [3] was 80.2% (inactive). The differential viability (reversal) ([4]; H69AR cells + 2 uM doxorubicin) was -6.44% (inactive), the viability [4, 7] was 86.7% and the viability [4, 8] was 80.2%. For the same molecule, the inhibition [5] was -7.53% (inactive) and the inhibition [6] was 4.18% (inactive).

For `CC(=O)Nc1c(O)[nH]c2ccccc12`, the viability [1] was 105% (inactive), the viability [2] was 102% (inactive) and the viability [3] was 93.6% (inactive). The differential viability (reversal) ([4]; H69AR cells + 2 uM doxorubicin) was -1.07% (inactive), the viability [4, 7] was 94.7% and the viability [4, 8] was 93.6%. For the same molecule, the inhibition [5] was -8.49% (inactive) and the inhibition [6] was 6.36% (inactive).

For `CC(=O)OCC(=O)[C@@]12OC(C)(C)O[C@@H]1C[C@H]1[C@@H]3C[C@H](F)C4=CC(=O)C=C[C@]4(C)[C@@]3(F)[C@@H](O)C[C@@]12C`, the viability [1] was 104% (inactive), the viability [2] was 62.1% (inactive) and the viability [3] was 106% (inactive). The differential viability (reversal) ([4]; H69AR cells + 2 uM doxorubicin) was 2.31% (inactive), the viability [4, 7] was 104% and the viability [4, 8] was 106%. The inhibition [5] was 0.65% (inactive) and the inhibition [6] was -1.83% (inactive).

For `CC(=O)Nc1ccc(NC(=O)Cn2cnc3c(cnn3C(C)(C)C)c2=O)cc1`, the viability [1] was 101% (inactive), the viability [2] was 87.9% (inactive) and the viability [3] was 98.9% (inactive). For the same molecule, the differential viability (reversal) ([4]; H69AR cells + 2 uM doxorubicin) was 13.8% (inactive), the viability [4, 7] was 85.1% and the viability [4, 8] was 98.9%. The inhibition [5] was -5.47% (inactive) and the inhibition [6] was 3.27% (inactive).

For `CCCC1CCC(C(=O)Nn2cnc3ccccc3c2=O)CC1` (centres undefined), the viability [1] was 101% (inactive), the viability [2] was 108% (inactive) and the viability [3] was 91.7% (inactive). The differential viability (reversal) ([4]; H69AR cells + 2 uM doxorubicin) was 9.62% (inactive), the viability [4, 7] was 82% and the viability [4, 8] was 91.7%. For the same molecule, the inhibition [5] was 1.17% (inactive) and the inhibition [6] was 7.05% (inactive).

In the case of `COC(=O)c1cccc(S(=O)(=O)N2CCC(C)CC2)c1`, the viability [1] is reported as 100% (inactive), the viability [2] is reported as 105% (inactive) and the viability [3] is reported as 93.8% (inactive). For the same molecule, the differential viability (reversal) ([4]; H69AR cells + 2 uM doxorubicin) was -4.31% (inactive), the viability [4, 7] was 98.1% and the viability [4, 8] was 93.8%. The inhibition [5] was 0.52% (inactive) and the inhibition [6] was -3.44% (inactive).

With `CC1(C)CC(=O)C2=C(C1)NC(=O)CC2C(=O)NCc1ccc(F)cc1` (centres undefined) the viability [1] was 106% (inactive), the viability [2] was 110% (inactive) and the viability [3] was 111% (inactive). The differential viability (reversal) ([4]; H69AR cells + 2 uM doxorubicin) was 15.3% (inactive), the viability [4, 7] was 95.5% and the viability [4, 8] was 111%. For the same molecule, the inhibition [5] was -4.05% (inactive) and the inhibition [6] was 1.64% (inactive).

For `N#CC1=C(N)N(c2ccccc2)C(c2ccccc2)C1(C#N)C#N` (centres undefined), the viability [1] was 84.5% (inactive), the viability [2] was 81.6% (inactive) and the viability [3] was 80.1% (inactive). For the same molecule, the differential viability (reversal) ([4]; H69AR cells + 2 uM doxorubicin) was 1.28% (inactive), the viability [4, 7] was 78.8% and the viability [4, 8] was 80.1%. The inhibition [5] was -6.27% (inactive) and the inhibition [6] was -0.97% (inactive).

— PubChem BioAssay
